ROMK primary – modulates human ROMK potassium channel activity; 130,000 tested, 2% active; P48048; Tet-inducible ROMK, thallium flux fluorescence; actives lie on both sides; B-score at 10 µM; AID 1918;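 active = signal ratio slope over the read window, or its plate-corrected B-score, at least 3 SD from the plate mean, either direction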;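 note: B-score of the F/F0 ratio slope over 7 to 12 s after thallium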
Target sequence (P48048 whole entry, looked up): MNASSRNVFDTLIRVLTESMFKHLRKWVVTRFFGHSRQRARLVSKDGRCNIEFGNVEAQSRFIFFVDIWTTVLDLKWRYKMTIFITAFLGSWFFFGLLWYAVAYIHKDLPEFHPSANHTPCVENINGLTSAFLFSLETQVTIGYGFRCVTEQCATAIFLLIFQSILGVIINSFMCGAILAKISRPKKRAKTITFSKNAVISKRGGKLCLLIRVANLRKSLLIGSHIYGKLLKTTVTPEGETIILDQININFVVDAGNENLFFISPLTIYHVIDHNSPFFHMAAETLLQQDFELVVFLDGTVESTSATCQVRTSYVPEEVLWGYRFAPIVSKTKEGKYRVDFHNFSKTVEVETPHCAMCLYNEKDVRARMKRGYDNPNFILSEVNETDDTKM
Autophagy mod – modulators of autophagy | calls only at 10 µM (by protocol) | MEF GFP-LC3 puncta imaging; test concentration mostly 10 µM | 190,000 tested, 0.98% active;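 active = percentage of spot-positive cells more than 3 SD above its plate mean, without a fluorescence outlier flag or 80% toxicity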;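 note: spot-positive cell cutoff set from DMSO-treated cells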
Redox H2O2 prof – compounds producing H2O2 with reducing agent – biochemical, NIH compound library profiling, artefact control for MLSCN library redox annotation, primary screen; DTT-dependent redox cycling H2O2, phenol red/HRP absorbance; 100% = 100 µM peroxide control, 0% = buffer; activation, % at 10 µM; 200,000 tested, 0.03% active; AID 878;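 active = activation of at least 50% relative to the plate's high and low controls in the primary single-dose screen; inactive = activation below 50%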;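 note: compound incubated with DTT at 0.8 mM final as the reducing agent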
Dynein cargo inh – blocks dynein driven cargo transport along microtubules | 220,000 tested, 0.47% active | z-score, hits read low | 3617.4 mouse cells, GR-EGFP nuclear translocation imaging; test concentration mostly 20 µM; stimulated with dexamethasone, 1 µM; stronger effect = lower value;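 active = plate z-score of nuclear minus cytoplasmic receptor signal below a set negative limit, without overly bright fluorescence or cell loss, cut at about -3.5 in these data, passing the limit was not always enough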;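 note: z-score of nuclear minus cytoplasmic ring GR-EGFP intensity difference per well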
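Schedule: 48 h induction, then 1 h compound, then 30 min agonist, 37 °C. Buffer or medium: tetracycline-free induction medium containing charcoal-stripped FBS. Reagent: 1.0 µM final dexamethasone stimulus. Evaluation: nuclear versus cytoplasmic GR-EGFP signal, averaged per well. Signal: high-content fluorescence imaging after fixation.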
Cl transport mod – KCC2 (human) Cl- transport modulation. Q9H2X9. KCC2 cells, thallium flux FluoZin-2 fluorescence. B-score of Tl+ flux slope (higher = more flux/activation; lower = inhibition) at 10 µM. 190,000 tested, 2.2% active. AID 1456;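 active = thallium flux slope and its plate-corrected score both differing from the plate sample mean at a set confidence after two filtering rounds, in either direction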;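 note: slope of fluorescence scaled to starting intensity during 10 to 20 s after thallium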
Numbers without * were called inactive; i = inactive; · = no result given; + = active, no number; ! = not confirmed by another sample. The list is not random: actives were taken first. Their share in the collection is about 4.1%.

SMILES | ROMK primary | Autophagy mod | Redox H2O2 prof | Dynein cargo inh | Cl transport mod
CC(=O)Nc1ccc(S(=O)(=O)NCc2csc(-c3cccnc3)n2)cc1 | 0.16 | i | 0 | 0.21 | 3.2*
Cc1nc2c(C(=O)NCc3ccc4c(c3)OCO4)cnn2c(C)c1Cc1ccc(F)cc1Cl | · | i | 2 | 0.3 | 0.21
CC(C)C(=O)N1CCN(c2ccc(NC(=O)c3ccc([N+](=O)[O-])o3)cc2)CC1 | 0.26 | + | 0 | -3.1 | -0.19
Cc1cc(=O)[nH]c(SCC(=O)Nc2nc3ccccc3s2)n1 | 0.052 | i | 0 | -1.4 | -1.1
C/C(=N\NC(=O)c1cc(Cl)ccc1O)c1ccc(Br)s1 | 0.49 | i | 0 | -0.63 | 15*
CC(C)N1CCC(NC(=O)Nc2ccc3c(c2)OCO3)CC1 | -0.0035 | i | 0 | -0.56 | 1.3
Cc1ccc(Cn2c(-n3nc(C)cc3C)nc3c2c(=O)[nH]c(=O)n3C)cc1 | · | i | 1 | 1.1 | -0.00033
CCCCCCC1CCC(C(=O)N2CCOCC2)CC1 (stereo unspecified) | 0.025 | i | -1 | -0.87 | 0.081
COc1cc(/C=C2\COC/C(=C\c3cc(OC)c(OC)c(OC)c3)C2=O)cc(OC)c1OC | · | · | · | -6.6* | 0.59
Cc1ccccc1NC(=S)NC(=O)c1cc(-c2ccccc2)nc2ccccc12 | · | i | -8 | 0.6 | 14*
COC(=O)C(C)NC(=O)C1CCCN1S(=O)(=O)c1cc(C)c(Cl)cc1C (stereo unspecified) | · | i | -4 | -0.15 | -4.3*
O=C1NC(=S)S/C1=C\c1cc2ccccc2nc1N1CCCCC1 | · | · | · | -0.034 | ·
CCc1ccc(NC(=O)/C(C#N)=C/c2cc3ccc(C)cc3nc2N2CCOCC2)cc1 | -1.8 | + | 0 | -0.36 | 0.31
O=C(Cc1csc(Nc2nc(=S)[nH]c3ccccc23)n1)NCc1ccc(Cl)cc1 | · | i | -4 | 1.2 | 5.9*
O=C(Nc1ccccc1N1CCN(c2ccccc2)CC1)c1ccccc1 | -0.48 | i | 0 | -0.032 | -0.78
N#Cc1cc2ccccc2nc1N | 1.3 | + | 0 | -0.062 | 0.55
CC[C@H](C)[C@@H](NC(=O)O[C@@H]1C(=O)c2cc(OC)ccc2O[C@H]1c1ccc(OC)c(Br)c1)C(=O)OC | 1.6 | i | 0 | 0.41 | 1.5
CCN1/C(=N\N)c2cccc3cccc1c23 | 0.36 | + | 0 | 0.24 | 0.19
O=C(NCc1cccnc1)c1ccc(CS(=O)(=O)c2ccc(Cl)cc2)o1 | · | i | 3 | -0.51 | -5.3*
O=C(CN1CCN(Cc2ccccc2)CC1)NC(=O)NCc1ccco1 | · | i | 0 | -0.45 | -0.16
CNc1nc(=S)[nH]c2ccccc12 | · | · | · | 1.5 | 0.9
Cc1ccccc1OCC(=O)Nc1nc2ccccc2[nH]1 | 0.84 | i | 0 | 1.9 | 0.069
COC(=O)c1ccc(CSc2nc(-c3ccc(OC)cc3)nc3c2c(=O)n(C)c(=O)n3C)o1 | -0.11 | + | 2 | -0.18 | 0.41
COc1ccc(CNC(=O)Cc2csc(Nc3nc(=S)[nH]c4ccccc34)n2)cc1 | · | i | -5 | -0.42 | 7*
CC(=O)N=c1c(C#N)cc2c(=O)n3cccc(C)c3nc2n1CCCOC(C)C | · | · | · | -0.42 | 0.17
SMILES | ROMK primary | Autophagy mod | Redox H2O2 prof | Dynein cargo inh | Cl transport mod
CC(Cc1ccccc1)NC(=S)CN1CCCC1=S (stereo unspecified) | · | · | · | 0.096 | -1.6
COc1ccccc1Cn1cccc1C=O | -0.18 | + | -1 | -0.51 | 0.12
CC(=O)NC(=S)Nc1cccc(S(=O)(=O)NC2=NCCC2)c1 | 0.73 | i | 0 | -0.7 | 0.64
O=C1C2CCCN2C(c2ccccc2F)N1c1ccc(F)cc1 (stereo unspecified) | · | i | 0 | 1.9 | ·
CC(C)Cn1c(N)c(C(=O)CSc2nc3ccccc3c(=O)n2CCCN2CCOCC2)c(=O)n(C)c1=O | 0.58 | + | -2 | 1.4 | -0.42
Cc1ccc(Cn2cc(/C=C/C(=O)O)c(-c3ccccc3)n2)cc1 | · | i | 3 | -0.47 | -2.9
Clc1ccc(-c2csc(=Nc3cccnc3)n2CCCn2ccnc2)cc1Cl | -1.4 | + | -1 | 0.6 | -1.3
CC(=O)Nc1c(I)c(NC(C)=O)c(I)c(C(=O)O)c1I | · | i | 0 | -0.68 | 10*!

Compound activity from PubChem BioAssay.
